Experimental findings from ChEMBL document CHEMBL1123120, “Synthesis and structure-activity relationships of a new series of antiarrhythmic agents: 4,4-disubstituted hexahydro-3H-pyrido[1,2-c]pyrimidin-3-ones and related compounds” (J Med Chem, 1985) are described below.

A value given as a limit tells only on which side of the number the result lay.

The test system of assay [1] is Canis familiaris. As to the kind of experiment: Antiarrhythmic activity in Beagle dogs following i.v. administration; minimum effective dose to suppress ventricular ectopic rate >/=25% for a minimum duration of 10 min. In kind it is functional, Canis lupus familiaris, Heart. Conditions: for minimal effective dose: Canis lupus familiaris, Heart, iv, 10 min, read-out: MED. In short, it runs like this: (§1)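 Beagles of either sex, pentobarbital 30 mg/kg i.v., had two-stage LAD coronary ligation; tested conscious about 24 h later if ectopic rate ≥130 beats/min, ectopic ≥75% of total rate, and controls within 10%. HCl salts given i.v. to at least two dogs: 5 mg/kg repeated every 15 min to 20 mg/kg max; if active, 1 mg/kg every 5 min to 6 mg/kg. Active means ectopic rate reduced ≥25% for ≥10 min.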

Assay [2] addresses Muscarinic acetylcholine receptor (Rattus norvegicus) (UniProt P08482+P08483+P08485+P08911+P10980). As to the kind of experiment: Muscarinic acetylcholine receptor binding affinity in rat brain homogenate by [3H]quinuclidinylbenzilate displacement compared to disopyramide. In kind it is tissue-based. In short, it runs like this: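 Whole male CD rat brain without cerebellum was homogenized and spun at 1000g. The supernatant was incubated with 0.15 nM [3H]QNB, with or without compound, 25 °C, 1 h. Three to six concentrations were run in triplicate, and IC50 came from log-probit analysis. Values are expressed as the ratio IC50(test)/IC50(disopyramide).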

In assay [3] the test system is Canis familiaris. In words: Hemodynamic effect of 5 mg/kg of compound was assessed in Beagle dogs by decrease in mean arterial pressure; max dose administered was 35 mg/kg. Format: functional, Canis lupus familiaris, Artery. In short, it runs like this:
(§2)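 Dogs of either sex were anesthetized with pentobarbital 30 mg/kg i.v. plus 5 mg/kg, then stabilized 30 min. Compound was given via right femoral vein. Where mean antiarrhythmic dose exceeded 5 mg/kg: 5 mg/kg over 5 min every 15 min until MAP fell 50% or 50 mg/kg cumulative. Otherwise: 1 mg/kg/min every 5 min up to 10 mg/kg. MAP was electronically averaged, with baseline the mean of four 5-min readings.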

For assay [4], the species on record is Canis familiaris. In words: The mean effective dose to suppress ventricular ectopic rate >=25% for a minimum duration of 10 minutes was reported. Format: functional. Conditions: Canis lupus familiaris, Cardiac ventricle, read-out: MED. In short, it runs like this:
as §1

Assay [5] has as its system Canis familiaris. In words: Decrease in myocardial contractility was determined by monitoring the maximum rate of rise of ventricular pressure in 10 Beagle dogs at a dose of 10 mg/kg. Format: functional, Canis lupus familiaris, Cardiac ventricle.
For assay [6], the species on record is Cavia porcellus. In words: Antimuscarinic activity in guinea pig ileum. Format: functional. Conditions: read-out: pA2 (converted). The method, boiled down:
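Guinea pig ileum was held in modified Tyrode's gassed with 95% O2/5% CO2, pH 7.4, under 0.5 g tension and equilibrated 30 min. A cumulative acetylcholine curve was run, the tissue rinsed 10 min, and the curve repeated with antagonist at four concentrations at quarter-log steps. pA2 by Van Rossum; if noncompetitive, −log of the concentration cutting maximal response 50%. At least four experiments were run.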

Assay [7] relates to Canis familiaris. As to the kind of experiment: Hemodynamic effect of 5 mg/kg of compound was assessed in Beagle dogs by decrease in mean arterial pressure; max dose administered was 29 mg/kg. In kind it is functional, Canis lupus familiaris, Artery. The method, boiled down: as §2
Assay [8] has as its system Canis familiaris. As to the kind of experiment: Hemodynamic effect of 1 mg/kg of compound was assessed in Beagle dogs by decrease in mean arterial pressure; max dose administered was 10 mg/kg. Format: functional, Canis lupus familiaris, Artery. The method, boiled down: as §2
Assay [9] concerns Canis familiaris. In words: Hemodynamic effect of 5 mg/kg of compound was assessed in Beagle dogs by decrease in mean arterial pressure; max dose administered was 50 mg/kg. Format: functional, Canis lupus familiaris, Artery. The method, boiled down: as §2

For `CCC1=NC(=O)C(CCN(C(C)C)C(C)C)(c2ccccc2)C2CCCCN12` (centres undefined), the minimal effective dose in [1] stood at 12.5 mg/kg. Also, in assay [2], the Muscarinic receptor affinity stood at 0.0625.
As to `CC(C)N(CCC1(c2ccccc2)C(=O)NCN2CCCCC21)C(C)C` (centres undefined), in [2], the Muscarinic receptor affinity came out at 0.0769. Also, the “Decrease in MAP” value in assay [3] is on record as 54%. Besides, the minimal effective dose in assay [4] is 6 mg/kg.
With `CC(C)N(CCC(C(N)=O)(c1ccccc1)c1ccccn1)C(C)C` (centres undefined) [DISOPYRAMIDE], the minimal effective dose in assay [1] and in assay [4] was 10 mg/kg each time. Moreover, in assay [2], the Muscarinic receptor affinity worked out at 1. Also, in [5], the Decrease is 56%. Further, in assay [6], the Kb is 0.891 µM. In assay [7], the “Decrease in MAP” value stood at 57%.
On to `CC(C)N(CC[C@]1(c2ccccc2)C(=O)N(C)CN2CCCC[C@@H]21)C(C)C`, for which the minimal effective dose in [1] is 7.5 mg/kg.
As to `CC(C)N(CCC1(c2ccccc2)C(=O)N=CN2CCCCC21)C(C)C` (centres undefined), in assay [1], the MED came to 10 mg/kg and the minimal effective dose was 20 mg/kg.
In the case of `CC(C)N(CCC1(c2ccccc2)C(=O)NC(C)N2CCCCC21)C(C)C` (centres undefined), the minimal effective dose in assay [1] and in [4] was 2.5 mg/kg each time. Further, in assay [2], the Muscarinic receptor affinity is under 0.05. In assay [5], this compound displayed a Decrease of 21%. Moreover, in [6], the Kb was 60.3 µM. In addition, the “Decrease in MAP” value in assay [8] worked out at 4%.
With `CC(C)N(CCC1(c2ccccc2)C(=O)N=C(c2ccccc2)N2CCCCC21)C(C)C` (centres undefined), the minimal effective dose in assay [1] was determined as 1 mg/kg. This compound yielded a Muscarinic receptor affinity in assay [2] of 0.25.
On to `CC(C)N(CCC1(c2ccccc2Cl)C(=O)N=CN2CCCCC21)C(C)C` (centres undefined), for which the minimal effective dose in assay [1] amounted to 15 mg/kg. The Muscarinic receptor affinity in assay [2] came out at 0.0125.
The like results for `CC(C)N(CC[C@]1(c2ccccc2)C(=O)N[C@@H](C)N2CCCC[C@@H]21)C(C)C` were, in that order, 10 mg/kg and 0.0434.
Regarding `CC(C)N(CCC1(c2ccccc2)C(=O)NC(c2ccccc2)N2CCCCC21)C(C)C` (centres undefined), the minimal effective dose in [1] was determined as 4 mg/kg. The compound also returned a Muscarinic receptor affinity in [2] of 0.0434.
As for `CC1=NC(=O)C(CCN(C(C)C)C(C)C)(c2ccccc2)C2CCCCN12` (centres undefined) [ACTISOMIDE], in [1], the MED turned out to be 10 mg/kg and the minimal effective dose was 9 mg/kg. Also, the “Decrease in MAP” value in [9] stood at 3%. In assay [5], the Decrease stood at 14%. In addition, in assay [6], the Kb is 13.2 µM. Moreover, the minimal effective dose in [4] worked out at 9.1 mg/kg.
In the case of `CC(C)N(CCC1(c2ccc(-c3ccccc3)cc2)C(=O)N=CN2CCCCC21)C(C)C` (centres undefined), the minimal effective dose in assay [1] and in assay [4] was 2.5 mg/kg throughout. Besides, the Muscarinic receptor affinity in [2] was 0.02. In addition, the “Decrease in MAP” value in assay [8] came to 27%.
`CCC1NC(=O)C(CCN(C(C)C)C(C)C)(c2ccccc2)C2CCCCN12` (centres undefined): the minimal effective dose in assay [1] came out at 6 mg/kg. Besides, the Muscarinic receptor affinity in assay [2] was found to be 0.0909.
On the same counts, the results for `CC(C)N(CCC1(c2ccc(-c3ccccc3)cc2)C(=O)NCN2CCCCC21)C(C)C` (centres undefined) are 5 mg/kg and 0.0625.
As to `CC(C)N(CCC1(c2ccccc2Cl)C(=O)NCN2CCCCC21)C(C)C` (centres undefined), the minimal effective dose in assay [1] amounted to 7.5 mg/kg. This compound also came in with a Muscarinic receptor affinity in assay [2] of under 0.01.
